Test [1] relates to Mus musculus. Briefly: Antiallodynic activity against capsaicin-induced nocifensive behavior in mouse assessed as paw withdrawal latency to von Frey filament-induced pain at 0.5 mg/kg administered 30 mins before and measured 15 mins after capsaicin challenge. The class given is functional, organism-based. Set-up: dose 0.5 mg/kg.
Test [2] relates to Mus musculus. Briefly: Antiallodynic activity against capsaicin-induced nocifensive behavior in mouse assessed as paw withdrawal latency to von Frey filament-induced pain at 32 mg/kg administered 30 mins before and measured 15 mins after capsaicin challenge. The class given is functional. The method in brief: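 Mechanical allodynia model in mice: capsaicin injected subplantarly into the midplantar surface of the right hind paw, and test compound given 30 min beforehand. Withdrawal latency to a 1 g von Frey filament was read 15 min after capsaicin. 32 mg/kg was the highest dose tested.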

Test [3] has as its target Sigma non-opioid intracellular receptor 1 (Cavia porcellus, UniProt Q60492). As to the kind of experiment: Displacement of (+)-[3H]pentazocine from guinea pig brain sigma 1 receptor after 180 mins by scintillation counting.
A short description of test [4]: Displacement of [3H]ditolylguanidine from rat liver sigma 2 receptor by scintillation counting. Summed up:
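σ2 sites from rat liver homogenate, labelled with nonselective [3H]-ditolylguanidine. 500 nM unlabelled (+)-pentazocine masks σ1 sites. Competition with six test concentrations, usually in triplicate. Bound radioactivity counted by scintillation. IC50 by nonlinear regression and Ki by Cheng–Prusoff; mean ± SEM from three independent experiments for high-affinity ligands.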
Background: Loss of bound radioactivity is the signal in a displacement assay; it reports binding, not function.

For a further test, the species on record is Sus scrofa. As to the kind of experiment: Displacement of (+)-[3H]MK-801 from pig NMDA receptor PCP binding site at 1 uM. The method in brief: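 PCP site of the NMDA receptor: competition against [3H]-(+)-MK-801 in fresh pig brain cortex membranes. Test compounds at 1 μM.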
Test [5] is described as follows: Selectivity ratio of alpha-2A adrenergic receptor to guinea pig sigma1 receptor.
The nature of test [6]: Selectivity ratio of 5-HT transporter to guinea pig sigma1 receptor.
A short description of test [7]: Selectivity ratio of 5-HT1A receptor to guinea pig sigma1 receptor.
The target of test [8] is T1, Alpha-1A adrenergic receptor (Homo sapiens, UniProt P35348).
T1 sequence (P35348 whole entry): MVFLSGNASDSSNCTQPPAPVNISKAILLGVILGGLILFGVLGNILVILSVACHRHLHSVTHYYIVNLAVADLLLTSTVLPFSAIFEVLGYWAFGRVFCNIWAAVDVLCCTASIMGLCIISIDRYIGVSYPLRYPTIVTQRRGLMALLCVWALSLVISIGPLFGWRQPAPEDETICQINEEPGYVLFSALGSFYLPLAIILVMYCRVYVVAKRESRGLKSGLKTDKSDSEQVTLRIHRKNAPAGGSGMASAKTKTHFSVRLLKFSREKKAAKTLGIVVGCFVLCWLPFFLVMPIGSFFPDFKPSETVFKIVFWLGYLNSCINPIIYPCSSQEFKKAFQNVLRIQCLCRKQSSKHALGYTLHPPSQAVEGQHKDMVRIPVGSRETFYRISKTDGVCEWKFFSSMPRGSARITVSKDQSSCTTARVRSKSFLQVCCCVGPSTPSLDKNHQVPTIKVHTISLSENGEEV
As to the kind of experiment: Binding affinity to alpha-1A adrenergic receptor.

For test [9], the target named is T2, Alpha-2A adrenergic receptor (Homo sapiens, UniProt P08913).
T2 sequence (P08913 whole entry): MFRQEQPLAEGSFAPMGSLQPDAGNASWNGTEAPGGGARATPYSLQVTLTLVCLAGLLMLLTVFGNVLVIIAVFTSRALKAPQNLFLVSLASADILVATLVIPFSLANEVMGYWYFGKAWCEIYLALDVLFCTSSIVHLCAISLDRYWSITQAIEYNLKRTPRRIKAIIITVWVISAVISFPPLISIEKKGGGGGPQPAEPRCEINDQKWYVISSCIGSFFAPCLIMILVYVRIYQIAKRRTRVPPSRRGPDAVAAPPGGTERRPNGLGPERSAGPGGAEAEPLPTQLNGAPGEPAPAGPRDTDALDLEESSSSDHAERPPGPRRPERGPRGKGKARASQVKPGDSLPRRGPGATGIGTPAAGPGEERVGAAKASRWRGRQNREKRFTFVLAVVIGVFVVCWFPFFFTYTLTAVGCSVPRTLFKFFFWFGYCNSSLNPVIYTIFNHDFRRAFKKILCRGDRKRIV
Briefly: Binding affinity to alpha-2A adrenergic receptor.

Test [10] addresses Sodium-dependent serotonin transporter (Homo sapiens, UniProt P31645). As to the kind of experiment: Binding affinity to 5-HT transporter.
Test [11] addresses T3, 5-hydroxytryptamine receptor 1A (Homo sapiens, UniProt P08908).
T3 sequence (P08908 whole entry): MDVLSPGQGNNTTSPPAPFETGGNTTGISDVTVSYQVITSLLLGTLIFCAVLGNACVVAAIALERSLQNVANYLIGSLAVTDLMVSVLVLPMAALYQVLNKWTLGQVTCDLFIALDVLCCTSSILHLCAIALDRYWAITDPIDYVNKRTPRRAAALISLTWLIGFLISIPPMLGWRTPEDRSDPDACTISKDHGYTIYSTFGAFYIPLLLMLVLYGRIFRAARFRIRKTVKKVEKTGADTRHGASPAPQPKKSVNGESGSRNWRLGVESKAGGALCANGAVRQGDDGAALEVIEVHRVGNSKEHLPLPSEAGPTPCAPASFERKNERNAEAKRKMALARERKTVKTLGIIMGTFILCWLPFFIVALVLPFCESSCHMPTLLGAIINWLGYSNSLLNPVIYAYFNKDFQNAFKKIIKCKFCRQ
Briefly: Binding affinity to 5-HT1A receptor.

A short description of test [12]: Selectivity ratio of alpha-1A adrenergic receptor to guinea pig sigma1 receptor.

The source made the active and inactive calls. The calls are words filed in the database; no cut-off is given here.

For orientation: Ki means a measure of affinity in units of concentration, obtained from inhibition or displacement. Read a low Ki as tighter binding. As a reminder, the IC50 is the point on the concentration scale where inhibition reaches its midpoint. Lower therefore signals inhibition by little substance.

Chain of Sodium-dependent serotonin transporter (P31645 whole entry): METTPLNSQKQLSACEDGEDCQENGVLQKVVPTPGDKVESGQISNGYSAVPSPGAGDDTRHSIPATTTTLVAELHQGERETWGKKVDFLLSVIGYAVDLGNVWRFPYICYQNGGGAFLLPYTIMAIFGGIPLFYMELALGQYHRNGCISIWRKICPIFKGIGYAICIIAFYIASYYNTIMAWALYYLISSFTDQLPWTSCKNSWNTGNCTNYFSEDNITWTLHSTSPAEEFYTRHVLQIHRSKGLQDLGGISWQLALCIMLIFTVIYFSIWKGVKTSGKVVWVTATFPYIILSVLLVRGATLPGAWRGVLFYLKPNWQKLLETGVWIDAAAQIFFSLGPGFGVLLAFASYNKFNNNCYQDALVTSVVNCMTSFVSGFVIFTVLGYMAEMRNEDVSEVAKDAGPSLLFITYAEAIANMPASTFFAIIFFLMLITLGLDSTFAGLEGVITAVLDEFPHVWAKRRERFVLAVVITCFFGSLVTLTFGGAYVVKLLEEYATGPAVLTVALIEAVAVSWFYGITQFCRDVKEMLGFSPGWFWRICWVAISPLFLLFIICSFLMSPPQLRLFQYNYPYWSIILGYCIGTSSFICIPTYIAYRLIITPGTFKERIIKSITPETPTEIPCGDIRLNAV
Chain of Sigma non-opioid intracellular receptor 1 (Q60492 whole entry): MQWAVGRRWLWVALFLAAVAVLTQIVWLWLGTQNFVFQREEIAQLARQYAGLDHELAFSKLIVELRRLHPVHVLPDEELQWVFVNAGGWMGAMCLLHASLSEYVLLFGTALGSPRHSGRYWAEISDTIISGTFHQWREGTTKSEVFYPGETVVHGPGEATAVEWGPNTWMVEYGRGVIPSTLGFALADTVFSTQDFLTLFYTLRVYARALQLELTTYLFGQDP

Consider `C=C(C)CCN1CCC2(CC1)OC(OC)Cc1c2cnn1-c1ccccc1` (configuration not stated), for which the result in the test on Mus musculus [1] and in the test listed under Sus scrofa was inactive. Besides, the Activity in the test on Mus musculus [2] was found to be 25%. Moreover, the Ki was 1.6 nM in test [3] and more than 1000 nM in test [4].

`COC1Cc2c(cnn2-c2ccccc2)C2(CCN(CC3CCCCC3)CC2)O1` (configuration not stated): the Ratio in test [5], in [6], in test [7] and in test [12] was 1000 each time. For the same molecule, the result in the test with Mus musculus [1] and in the test listed under Sus scrofa was inactive. Also, the Activity in the test with Mus musculus [2] was 70%. The molecule also had a Ki in [4] of 109 nM. For the same molecule, the IC50 in test [8], in test [9], in test [10] and in test [11] was more than 1000 nM throughout.

The values are drawn from ChEMBL document CHEMBL1828572, “Combination of two pharmacophoric systems: synthesis and pharmacological evaluation of spirocyclic pyranopyrazoles with high σ₁ receptor affinity” (J Med Chem, 2011).
